Rows were chosen to be rich in hits. Some 2% of all compounds tested hit in one or more screens of this group.
MC4R barr agon – agonists of human melanocortin 4 receptor (MC4R) beta-arrestin; P32245; U2OS MC4R beta-arrestin complementation, luminescence; percent of melanotan II response, DMSO zero; activation, % at 8.9 µM; 360,000 compounds, 0.98% hits; AID 540308;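 active = activation above a per-plate cutoff, the mean activation of sample wells on that plate plus 3 SD, cut at about 8% in these data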
Target sequence (P32245 whole entry, looked up): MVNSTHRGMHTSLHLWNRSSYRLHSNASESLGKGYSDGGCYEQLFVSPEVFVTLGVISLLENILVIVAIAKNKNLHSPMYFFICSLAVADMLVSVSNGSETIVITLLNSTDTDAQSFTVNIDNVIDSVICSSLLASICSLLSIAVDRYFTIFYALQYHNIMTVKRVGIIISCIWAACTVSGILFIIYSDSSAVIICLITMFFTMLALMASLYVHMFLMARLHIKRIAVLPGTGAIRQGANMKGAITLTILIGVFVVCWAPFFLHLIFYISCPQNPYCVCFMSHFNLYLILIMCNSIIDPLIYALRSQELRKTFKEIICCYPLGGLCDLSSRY
UPR XBP1 act – adaptive UPR (XBP1) activation; CHO-XBP1 luciferase reporter, IRE1-XBP1 UPR activation, luminescence; percent of tunicamycin response, DMSO as zero; AID 463104; activation, % at 20 µM; 330,000 compounds, 0.33% hits;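 active = versus positive control, 20 µM dose yields 30% or more activation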;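 note: 100% = tunicamycin at 10 µg/mL and 0% = DMSO only wells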
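Test system: CHO-XBP1 luciferase reporter cells | Buffer or medium: Serum-containing F12 medium, 10% FBS | Schedule: 6 h compound exposure at 37 °C, 5% CO2 | Detection: Steady-Glo luciferase glow luminescence, 10 min after reagent addition | Read-out basis: Activation, % of tunicamycin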
Bfl-1 A1 inh – inhibitors of the anti-apoptotic protein A1, read as caspase activation; 330,000 compounds, 0.066% hits; MEF A1-2A-BIM cells, Caspase-Glo 3/7 luminescence, 3 h; percent of clofoctol response, vehicle zero; caspase activation, % (concentration not given with the values);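 active = over half of replicate activation scores above 10%, or exactly half above 10 with the replicate mean above 10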
MC4R antagonist – human MC4R antagonism in cAMP assay; MC4R-expressing cells, MTII-stimulated cAMP, LANCE TR-FRET; inhibition, % at 6.5 µM; 360,000 compounds, 0.48% hits; AID 540295;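 active = inhibition above its plate's cutoff, the mean of tested wells on that plate plus 3 SD, cut at about 29% in these data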;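 note: 0% = Melanotan II alone and 100% = Melanotan II plus saturating MCL0020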
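Material – human MC4R-expressing U2OS cells · Repeats – no replicates · Detection – TR-FRET with Eu-cAMP and labeled anti-cAMP, 671 nm · Times – compound 30 min, challenge 1 h, detection 1 h · Compound – single nominal compound dose of 6.5 µM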
UPR CHOP act – apoptotic UPR (CHOP) activation. CHO-CHOP luciferase reporter, luminescence; percent of tunicamycin response over DMSO baseline. activation, % at 10 µM. 330,000 compounds, 0.34% hits;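 active = at 10 µM dose, activation of 40% or more, normalized to positive control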;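 note: 100% = tunicamycin at 10 µg/mL and 0% = DMSO alone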
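Dosing – one dose, 10 µM in 0.5% DMSO · System – CHO-CHOP cells, stable luciferase reporter of PERK-eIF2a-CHOP signalling · Input – 500 cells/well · Control set – tunicamycin 10 µg/mL final as positive, DMSO-only wells as negative · Timing – 6 h compound treatment, 37 °C · Measure – % activation vs tunicamycin · Technique – luminescence read with Steady-Glo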
XBP1 UPR conf – adaptive UPR (XBP1) activation, confirmed. shares compounds with UPR XBP1 act. CHO-XBP1 IRE1-XBP1 luciferase reporter, luminescence. activation, % at 20 µM. 1,000 compounds, 63% hits;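 active = reporter signal at least 30% of the positive control's activation in two or more of four replicate wells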;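 note: plate controls were DMSO negative control for no effect and tunicamycin 10 µg/mL positive control for full effect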
* = called active by the depositor; / = no result given.

SMILES	MC4R barr agon	UPR XBP1 act	Bfl-1 A1 inh	MC4R antagonist	UPR CHOP act	XBP1 UPR conf
COc1ccc(-c2nn(C)c(=O)c3ccccc23)cc1NC(=O)Cn1nc(C)c2ccccc2c1=O	0	56*	0	-5	0	82*
Cc1cc(C(=O)CSc2nnnn2-c2ccccc2)c(C)n1CCc1ccccc1	1	0	0	10	3	/
COc1ccc(-c2nn(-c3ccccc3)cc2/C=N/N2C(=O)CSC2=S)cc1	2	39*	-1	11	22	27*
Cc1ccc(NC(=O)Cn2c(O)c(N=NC(=O)c3ccncc3)c3ccccc32)cc1	-2	-2	0	-3	20	/
COc1ccc2[nH]c3c(c2c1)CCN1C(=O)C(CC(=O)NC/C=C(\C)CCC=C(C)C)C[C@H](C(=O)N(C(C)C)C(C)C)[C@@]31C (some centres undefined)	0	33*	/	2	5	46*
Oc1ccc(-c2nc3ccc4ccccc4c3c3c2CCC3)cc1O	2	31*	0	13	33	51*
Cc1cc(C=O)sc1[B-](F)(F)F	-1	/	/	6	/	/
c1cc(SC2CCCCC2)cc(-c2nc3cnccn3c2NC2CCCCC2)c1	0	196*	1	10	8	171*
CC(=O)c1cccc(Nc2nc(-c3cccc([N+](=O)[O-])c3)cs2)c1	0	43*	1	2	5	32*
CCNc1nc(NCC)n2c(SC(C(=O)Nc3cc(Cl)cc(Cl)c3)c3ccccc3)nnc2n1 (centres undefined)	-2	90*	1	6	15	25
Cc1ccc([C@H]2N[C@]3(CCCN(Cc4ccc(Br)cc4)C3=O)[C@H]3C(=O)N(C)C(=O)[C@@H]23)cc1	-1	/	/	25	/	/
CCC(=O)Nc1ccc(-c2cc(-c3ccccc3)nc(-c3ccc(NC(=O)CC)cc3)n2)cc1	0	82*	0	4	3	92*
CC(C)(C)C(=O)Nc1nnc([C@H]2C[C@H](O)[C@@H](CO)O2)s1	2	/	/	-3	/	/
CCOC(=O)C1(CCCc2ccccc2)CCN(C(=O)c2n[nH]c(CC)c2C)CC1	3	/	/	-1	/	/
CCOc1cc(CNC(C)(C)CO)cc(Br)c1OCc1ccc(Cl)cc1Cl	6	83*	1	-1	3	100*
COC(=O)c1ccc(NC(=O)c2cc(-c3ccncc3)nc3ccccc23)cc1	0	-3	2	7	0	/
Cc1ccc(OCc2nnc(NC(=O)Cc3cccs3)s2)cc1	/	3	/	/	-3	/
O=C(Nc1ccc(O)c2c(=O)cc(-c3cccc(Cl)c3)oc12)c1cccc(Cl)c1	1	73*	15*	8	33	70*
C/C(=N/NC(=O)c1ccc(Cl)s1)c1ccc(NC(=O)COc2ccc(Cl)cc2)cc1	3	37*	3	-1	20	53*
CCOC(=O)c1c(NC(=O)c2cc3n(n2)C(C(F)(F)F)CC(c2cccs2)N3)sc(C)c1C (centres undefined)	-1	33*	-1	-3	33	206*
O=C(NCc1cccs1)c1ccc(N2CCCCC2)nc1	-1	30	-1	-3	4	21
COc1ccc(OC)c(-c2nnc3n2N=C(c2ccc(OC)c(OC)c2)CS3)c1	-1	37*	0	-49	0	42*
Cc1nc2ccc(C(=O)NCCCn3ccnc3)cn2c1N(C)C(=O)CCc1ccccc1	-1	/	/	5	/	/
Cc1ccc(C)c(N2CCN(C(=O)c3cc(S(=O)(=O)N4CCOCC4)ccc3F)CC2)c1	-1	33*	0	1	0	0
CCN(Cc1ccccc1)S(=O)(=O)c1ccc(S(=O)(=O)N2CCN(C)CC2)cc1	0	0	0	12	1	/
SMILES	MC4R barr agon	UPR XBP1 act	Bfl-1 A1 inh	MC4R antagonist	UPR CHOP act	XBP1 UPR conf
Cc1cccc(S(=O)(=O)NC(=O)C2(C)CCN2C(=O)c2ccccc2)c1 (centres undefined)	1	/	/	14	/	/
Cn1c(O)c(N=NC(=S)Nc2ccccc2F)c2cc(S(=O)(=O)N3CCOCC3)ccc21	-5	/	/	8	/	/
CCOC(=O)Nc1sc2c(c1C(N)=O)CCC(C)C2 (centres undefined)	2	2	0	-2	-1	/
Cc1ccc(C(=O)Nc2cc(S(=O)(=O)N3CCOCC3)ccc2N2CCCC2)cc1	-1	35*	-1	7	1	38*
O=C(NCCCNc1ccc([N+](=O)[O-])cc1)C(F)(F)F	-3	-2	0	2	1	/
CCN(CC)CCn1c(SCC(=O)Nc2ccc(F)cc2)nc2c(sc3ccccc32)c1=O	/	166*	0	/	9	228*
Cc1ccccc1CNC(=O)c1ccc2nc([C@@H]3O[C@H](CO)[C@H](O)[C@H](O)[C@H]3O)[nH]c2c1	-1	/	/	13	/	/
COc1ccc(-c2cc(C(=O)Nc3c(C)nn(Cc4ccc(Cl)cc4)c3C)no2)cc1	3	49*	1	6	6	6
Cc1cc(NC(=O)c2cc(-c3ccncc3)nc3c(C)cccc23)no1	-1	153*	0	-16	8	184*
COc1cc2c(cc1NC(=S)NC(=O)/C=C/c1ccco1)oc1ccccc12	3	52*	0	19	11	77*
Cc1cccc(OCc2n(CC(=O)OC3CC(C)CCC3C(C)C)c3ccccc3[n+]2C)c1 (centres undefined)	23*	32*	1	-3	12	29
CCC(=O)Nc1ccc(NC(=O)CSc2nc3cc4c(cc3cc2C)CCC4)cc1	9.4*	50*	0	1	1	40*
CC1CCN(S(=O)(=O)c2ccc3c(c2)NC(=O)CS3)CC1	-3	-3	0	-2	2	/
CCOC(=O)c1[nH]c(C)c(C(=O)OCC(=O)Nc2sc3c(c2C#N)CCCCC3)c1C	1	63*	1	6	6	22
CC(C)C[C@H](NC(=O)OC(C)(C)C)c1nnc(SCC(=O)Nc2ccc(Br)cc2)o1	8.3*	-1	0	2	-2	/
COc1c(C)cc(C(O)c2ncc(-c3ccc(C(F)(F)F)cc3)[nH]2)cc1C (centres undefined)	5	/	/	9	/	/
COc1ccc(-c2cc(C(F)(F)F)nc(SCC(=O)Nc3ccc4c(c3)OCO4)n2)cc1	-1	55*	-1	-2	0	0
COc1ccccc1-c1cc(C(F)(F)F)nc(S(=O)(=O)CCCC(=O)Nc2cccnc2Cl)n1	-3	/	/	4	/	/
NC(=O)CC(NC(=O)Cc1cccc2ccccc12)c1ccc(NCCOc2ccccc2)c([N+](=O)[O-])c1 (centres undefined)	-1	48*	0	9	2	39*
